From PubChem BioAssay
Active and inactive are the calls of the source.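 How the source made its calls, unless noted: active means inhibition at or above 50% at 10 µM; inactive means inhibition below 50%.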

How the values were obtained:
[1] = inhibitors of TNFa-induced NFkB p65 translocation, primary screen, imaging, HUVEC, MLSMR starter and 10KST1 sets (AID 438;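 active means inhibition above 20% together with a positive visual image hit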;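 further: compound added about 3h40 before a 20 min TNFalpha stimulation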;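 on inhibition: signal is the nuclear over cytoplasmic p65 intensity ratio per well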); conditions: HUVEC TNFa-induced p65 nuclear translocation; cell count: measured here: nuclei count (cytotoxicity indicator), at 2.08 µM; inhibition: at 2 µM, stronger effect = higher value, 0% TNFa-plus-vehicle, 100% no-TNFa wells
[2] = inhibitors of mutant huntingtin aggregation, primary screen, imaging, exon1htt(103Q)mCFP cells, high-content imaging (AID 483;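 active means visual image review flags a hit and inhibition of aggregation exceeds 20%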;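 further: compound exposure lasted 3 days before fixation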;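 on nuclei count: percent of the per-plate median nuclei count of sample wells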); conditions: exon1htt(103Q)mCFP cell line, aggregate imaging, at 2 µM; inhibition of aggregation: stronger effect = higher value; nuclei count: measured here: cell count, toxicity
[3] = inhibitors of E-selectin induction by TNFa, primary screen, imaging, HUVEC, immunofluorescence, MLSMR starter and 10KST1 sets (AID 487;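 active means visually confirmed hit in the image check and inhibition above 20%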;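 on inhibition: signal is fraction of cell area covered by stained E-selectin grains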;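 on nuclei count: 100% = median nuclei count of all wells on the same plate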); conditions: HUVEC TNFalpha-induced E-selectin immunofluorescence imaging, at 2 µM; inhibition: stronger effect = higher value; nuclei count: measured here: cell number, toxicity
[4] = biological target: Voltage-gated potassium channel subunit beta-2 (Rattus norvegicus) (UniProt P62483); test: KvBeta enzyme negative modulators, primary screen, biochemical, NADPH fluorescence (AID 622;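 active means fluorescence slope higher than the sample average by over 3 SD, cut at about -0.22 in these data, passing the limit was not always enough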;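 further: slope of raw intensity against log time taken from 70 to 1610 s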); conditions: recombinant KvBeta, 4-cyanobenzaldehyde reduction, at 10 µM, stronger effect = higher value
[5] = biological target: Voltage-gated potassium channel subunit beta-2 (Rattus norvegicus) (UniProt P62483); test: KvBeta positive modulators, primary screen, biochemical, NADPH fluorescence (AID 623;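 active means NADPH fluorescence slope more negative than the mean of all samples by about 3 SD, 99.7% confidence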;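 further: fluorescence intensity change per second fitted from 20 to 320 s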); conditions: Recombinant KvBeta, NADPH fluorescence decrease slope, 10 min; at 10 µM; stronger effect = lower value
[6] = biological target: Muscarinic acetylcholine receptor M4 (Homo sapiens) (UniProt P08173); test: compounds altering M4/GIRK thallium flux, either direction, primary screen, M4 allosteric agonist project, cell-based, HEK293 M4/GIRK, BTC-AM (AID 625;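 active means fluorescence slope after compound addition differing from the mean of all tested samples at 99.7% confidence, mostly higher but some lower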;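 further: thallium influx through GIRK channels coupled to M4 in HEK293 cells with BTC-AM dye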); conditions: at 10 µM, actives lie on both sides
Summary of the method: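 Material – HEK293 cells with M4 receptor and GIRK channels · Buffer or medium – pH 7.3 thallium assay buffer · Doses – one dose, 10 µM final · Timing – cells overnight at 37 °C, BTC-AM loading 1 h, reads 2 min total · Measured by – kinetic fluorescence with BTC-AM dye · Controls – carbachol and DMSO controls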

[7] = inhibitors of Sendai virus-induced IRF3 signaling, primary screen, TLR/RLR signaling modifier project, cell-based, Sendai virus stimulus, luciferase, 10K MLSCN set (AID 602276); conditions: HEK293 RL24 IRF3 luciferase reporter, at 10 µM, stronger effect = higher value;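 further: firefly luciferase from ISG56 promoter only with Renilla not read in this screen; 0% = Sendai virus plus DMSO and 100% = medium plus DMSO without virus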
[8] = inhibitors of poly I:C-induced TLR3 signaling, primary screen, cell-based, poly I:C stimulus, luciferase, 10K MLSCN set (AID 602277;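 active means inhibition of the reporter signal at or above 50%; inactive means inhibition below 50%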); conditions: HEK293-TLR3 RL24 IRF3 luciferase reporter, at 10 µM, stronger effect = higher value

Chain of Muscarinic acetylcholine receptor M4 (Homo sapiens) (P08173 whole entry, looked up): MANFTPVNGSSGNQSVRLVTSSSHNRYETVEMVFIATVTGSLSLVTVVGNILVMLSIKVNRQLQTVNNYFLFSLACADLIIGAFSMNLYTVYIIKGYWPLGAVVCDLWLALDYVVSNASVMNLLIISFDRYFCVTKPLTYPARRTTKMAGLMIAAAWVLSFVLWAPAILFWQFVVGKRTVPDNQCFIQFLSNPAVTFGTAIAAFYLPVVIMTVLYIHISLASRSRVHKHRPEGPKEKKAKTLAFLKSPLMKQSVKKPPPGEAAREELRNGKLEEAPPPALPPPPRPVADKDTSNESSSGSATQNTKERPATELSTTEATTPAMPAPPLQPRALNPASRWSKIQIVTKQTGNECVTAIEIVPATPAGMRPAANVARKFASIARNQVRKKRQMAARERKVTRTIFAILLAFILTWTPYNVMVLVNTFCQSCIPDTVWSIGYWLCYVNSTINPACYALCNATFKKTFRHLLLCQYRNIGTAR
Chain of Voltage-gated potassium channel subunit beta-2 (Rattus norvegicus) (P62483 whole entry, looked up): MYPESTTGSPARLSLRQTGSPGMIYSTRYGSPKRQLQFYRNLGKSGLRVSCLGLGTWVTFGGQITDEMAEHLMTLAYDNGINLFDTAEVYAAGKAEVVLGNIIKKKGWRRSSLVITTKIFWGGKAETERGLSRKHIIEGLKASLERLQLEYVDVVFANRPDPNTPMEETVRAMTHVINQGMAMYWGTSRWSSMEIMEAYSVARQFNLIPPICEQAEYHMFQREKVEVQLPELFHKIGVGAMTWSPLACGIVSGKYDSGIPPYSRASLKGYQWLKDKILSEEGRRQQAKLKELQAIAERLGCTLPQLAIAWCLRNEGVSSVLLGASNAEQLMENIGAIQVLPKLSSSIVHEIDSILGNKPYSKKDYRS

SMILES	cell count [1]	inhibition [1]	inhibition of aggregation [2]	nuclei count [2]	inhibition [3]	nuclei count [3]	fluorescence slope [4]	NADPH fluorescence slope [5]	fluorescence slope [6]	inhibition [7]	inhibition [8]
CCCOc1ccc([C@@H]2C3CN(C(=O)OCC)CC=C3C(C#N)=C(N)C2(C#N)C#N)cc1OC (stereo partly drawn)	743	-23.3% (inactive)	14.7% (inactive)	102%	-44.9% (inactive)	112%	-0.237 (inactive)	-2.5e-05 (inactive)	0.00528 (inactive)	11% (inactive)	-2.37% (inactive)
O=C(CN(c1ccc(F)cc1)S(=O)(=O)c1ccc2c(c1)OCCO2)NCC1CCCO1 (stereo not drawn)	472	0.8% (inactive)	-6.6% (inactive)	92.4%	-58.6% (inactive)	107%	-0.453 (inactive)	-4.3e-05 (inactive)	0.00466 (inactive)	17% (inactive)	24.3% (inactive)
CC(Oc1ccc(Br)cc1)C(=O)N1CCc2ccccc21 (stereo not drawn)	406	6.3% (inactive)	22.4% (inactive)	104%	-97.2% (inactive)	119%	-0.486 (inactive)	5.9e-05 (inactive)	0.00581 (inactive)	-4.76% (inactive)	-9.35% (inactive)
c1ccc2nc(-c3nc4ccccc4[nH]3)ccc2c1	574	9.8% (inactive)	-19.5% (inactive)	85.8%	-6.9% (inactive)	101%	-0.551 (inactive)	-2.7e-05 (inactive)	0.00356 (inactive)	11.5% (inactive)	-35.5% (inactive)
O=C(Nc1ccc(S(=O)(=O)NCCc2ccccc2)cc1)c1ccc(Br)o1	546	-1.3% (inactive)	-22.6% (inactive)	62.9%	-10.4% (inactive)	88.5%	-0.499 (inactive)	-5.2e-06 (inactive)	0.00439 (inactive)	-1.94% (inactive)	-11.8% (inactive)
Cc1c(=O)n(OCc2ccccn2)c2ccccc2[n+]1[O-]	208	-18.3% (inactive)	27.8% (inactive)	112%	14.4% (inactive)	89.2%	-0.412 (inactive)	-1.8e-05 (inactive)	0.00625 (inactive)	11.7% (inactive)	16.8% (inactive)
CCCCCn1c(CN(C)Cc2ccccc2)nc2c1c(=O)n(C)c(=O)n2C	529	-12.2% (inactive)	-2% (inactive)	86.5%	-110% (inactive)	110%	-0.46 (inactive)	-9.4e-05 (inactive)	0.00453 (inactive)	18.2% (inactive)	-3.26% (inactive)
O=C(c1cc(-c2cccs2)on1)N1CCc2ccccc2C1	490	-4.5% (inactive)	-23.8% (inactive)	106%	-28.9% (inactive)	96.8%	-0.441 (inactive)	-4.4e-06 (inactive)	0.00464 (inactive)	4.86% (inactive)	-18.5% (inactive)
CCN(CC)c1ccc(NC(=O)c2cncc(Br)c2)cc1	218	0.6% (inactive)	28% (inactive)	86.8%	-31.6% (inactive)	104%	-0.59 (inactive)	-6e-05 (inactive)	0.00416 (inactive)	-32.8% (inactive)	-129% (inactive)
O=C1C2C3C=CC(C3)C2C(=O)N1CNc1ccc(O)cc1 (stereo not drawn)	307	8.9% (inactive)	-9.8% (inactive)	108%	32.1% (inactive)	106%	-0.507 (inactive)	2.6e-05 (inactive)	0.00588 (inactive)	4.46% (inactive)	2.67% (inactive)
CCn1c(SC)nc2c(c1=O)SC(C)C2 (stereo not drawn)	570	-4.9% (inactive)	-5% (inactive)	112%	-20.6% (inactive)	118%	-0.432 (inactive)	-8.5e-05 (inactive)	0.00648 (inactive)	6.41% (inactive)	15.1% (inactive)
CCN(CC)S(=O)(=O)c1ccc2c(c1)c(=O)c(C(=O)NCCOC)cn2C	203	6.9% (inactive)	2.8% (inactive)	100%	-24.6% (inactive)	112%	-0.231 (inactive)	-3.4e-05 (inactive)	0.00464 (inactive)	19.3% (inactive)	15.8% (inactive)
CCOC(=O)c1[nH]c(C)c(C(=O)N2CCN(c3ccc(F)cc3)CC2)c1C	755	-2.2% (inactive)	-27% (inactive)	118%	-175% (inactive)	119%	-0.451 (inactive)	1.1e-05 (inactive)	0.00564 (inactive)	1.11% (inactive)	8.18% (inactive)
Cn1c(SCc2cccc3ccccc23)nnc1-c1ccco1	574	1.6% (inactive)	3.5% (inactive)	101%	-63% (inactive)	103%	-0.545 (inactive)	2.1e-05 (inactive)	0.00593 (inactive)	-8.19% (inactive)	-65.7% (inactive)
O=C(O)COc1ccc(Oc2ccccc2)cc1	357	0.5% (inactive)	0.7% (inactive)	103%	-8.6% (inactive)	112%	-0.567 (inactive)	1.9e-05 (inactive)	0.00744 (inactive)	3.08% (inactive)	9.93% (inactive)
C=C(C)Cn1c(CCNC(=O)CC)nc2ccccc21	494	-28.5% (inactive)	1.3% (inactive)	101%	-107% (inactive)	112%	-0.433 (inactive)	-6.1e-05 (inactive)	0.00575 (inactive)	9.76% (inactive)	14.1% (inactive)
COc1ccc(OC)c(S(=O)(=O)NCCO)c1	217	-7.9% (inactive)	11% (inactive)	112%	33.4% (inactive)	102%	-0.567 (inactive)	-2.1e-05 (inactive)	0.00652 (inactive)	16% (inactive)	24.6% (inactive)
CCCN(S(=O)(=O)c1ccc(OCC)cc1)S(=O)(=O)c1cccs1	457	7.4% (inactive)	-7.2% (inactive)	109%	-52.8% (inactive)	101%	-0.481 (inactive)	0.0001 (inactive)	0.00646 (inactive)	-4.95% (inactive)	2.38% (inactive)
CCn1ncc(C2=NOC(C(=O)NCc3ccccc3)C2)c1C (stereo not drawn)	309	-20.8% (inactive)	-64.1% (inactive)	2.2%	-53.2% (inactive)	105%	-0.446 (inactive)	3.3e-05 (inactive)	0.00637 (inactive)	17.4% (inactive)	73.3% (active)
CCOC(=O)C1CCCN(C(=O)c2cc(=O)c3ccccc3o2)C1 (stereo not drawn)	376	-18.9% (inactive)	-28.1% (inactive)	114%	-38.4% (inactive)	98.7%	-0.426 (inactive)	2.6e-05 (inactive)	0.00575 (inactive)	14.5% (inactive)	19.9% (inactive)
Cc1ccc(Cl)cc1NC(=O)CSc1nnc(C)n1-c1ccccc1	783	-5.4% (inactive)	-28.9% (inactive)	100%	-16% (inactive)	96%	-0.551 (inactive)	-4.3e-05 (inactive)	0.00502 (inactive)	21.8% (inactive)	23.3% (inactive)
NC1=NC(c2ccc(Cl)cc2)n2c(nc3ccccc32)N1 (stereo not drawn)	780	3.5% (inactive)	-8.4% (inactive)	125%	-15.2% (inactive)	113%	-0.584 (inactive)	1.3e-05 (inactive)	0.00539 (inactive)	16.5% (inactive)	18.6% (inactive)
Cc1csc2nc(CSc3nc4ccccc4o3)c(Br)n12	573	-14.8% (inactive)	-9.5% (inactive)	98.3%	-1.4% (inactive)	125%	-0.536 (inactive)	0.000171 (inactive)	0.00576 (inactive)	-40% (inactive)	-122% (inactive)
Cc1onc(-c2ccccc2)c1C(=O)N1CCCSC1=Nc1ccccc1	665	6.5% (inactive)	12.6% (inactive)	110%	29.1% (inactive)	79.6%	-0.567 (inactive)	-5.7e-05 (inactive)	0.00639 (inactive)	10.2% (inactive)	31.9% (inactive)
O=C(COC(=O)c1ccc(Br)o1)Nc1ccc(S(=O)(=O)N2CCCC2)cc1	619	-3.6% (inactive)	-10.1% (inactive)	117%	-150% (inactive)	130%	-0.208 (inactive)	-2e-05 (inactive)	0.00525 (inactive)	12.4% (inactive)	11.3% (inactive)
COc1ccc(N2C(=O)C(Cl)=C(Nc3c(C)n(C)n(-c4ccccc4)c3=O)C2=O)cc1	607	-22.9% (inactive)	-20.7% (inactive)	95.1%	-23.5% (inactive)	102%	-0.449 (inactive)	3.3e-05 (inactive)	0.00622 (inactive)	7.07% (inactive)	12.3% (inactive)
O=S1(=O)Nc2c(ccc3cccnc23)-c2ccccc21	318	77.8% (active)	-31.5% (inactive)	50.8%	47.4% (inactive)	94.2%	-0.465 (inactive)	-0.000334 (inactive)	0.00395 (inactive)	-4.82% (inactive)	-17.5% (inactive)
Cc1ccc(NC(=O)CC2Nc3ccccc3NC2=O)cc1Cl (stereo not drawn)	357	1.4% (inactive)	14.7% (inactive)	84.3%	-45.4% (inactive)	99.7%	-0.545 (inactive)	-1.9e-05 (inactive)	0.00597 (inactive)	-4.9% (inactive)	-16.9% (inactive)
